Measurements from different studies.
Protocols differ between the studies behind these lines.
Target: Calcium/calmodulin-dependent protein kinase type II subunit alpha (CAMK2A, Homo sapiens, UniProt Q9UQM7)

Compound | test | setting | quantity | result
CCCCCCCCCCCO | enzyme activity, inhibitor | 10 µM | inhibition | -20%
COc1ccc2[nH]c3c4[nH]c5ccc(OC)cc5c4c4c(c3c2c1)C(=O)NC4=O | binding | 1 µM | remaining binding | 70%
CO[C@@H]1[C@H](N(C)C(=O)c2ccccc2)C[C@H]2O[C@]1(C)n1c3ccccc3c3c4c(c5c6ccccc6n2c5c31)C(=O)NC4 | enzyme activity, inhibitor | 1 µM | inhibition | 94%
C[C@H]1CC[C@H](n2c3cnccc3c3cnc(Nc4ccc5c(n4)CCN(C(=O)CO)C5)nc32)CC1 | cell-free assay | 1 µM | remaining signal | 33%
CCCCC(=O)Nc1ccc(-c2ccc3ncn(CCC)c(=O)c3c2)cn1 | binding, competition with immobilised ligand | 0.5 µM | remaining binding | 100%
CCCCCCCCCCCCCCCCCCCCCCO | enzyme activity, inhibitor | 10 µM | inhibition | -5%
CC(C)S(=O)(=O)c1ccc2nccc(Nc3ccc4sc(C5CCCC5)nc4c3)c2c1 | enzyme activity, inhibitor | 1 µM | activity vs control | 104%
COc1ccc2oc(-c3ccc4nc(N)oc4c3)c/c(=N\c3ccccc3NC(=O)CCN)c2c1 | binding | 1 µM | remaining binding | 93%
C=CC(=O)N1CCC([C@@H]2CCNc3c(C(N)=O)c(-c4ccc(Oc5ccccc5)cc4)nn32)CC1 | enzyme activity, inhibitor | 1 µM | inhibition | 0%
C1=C/COCc2cc(ccc2OCCN2CCCC2)Nc2nccc(n2)-c2cccc(c2)COC/1 | binding | 0.1 µM | remaining binding | 91%
